High-throughput results as filed in PubChem BioAssay.
NS3 helicase inh: inhibitors of HCV NS3 helicase, primary screen, biochemical, Cy5 molecular beacon fluorescence; NS3 helicase DNA unwinding; inhibition, % at 10.9 µM; actives 0.56% (n = 290,000);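 active = inhibition above the mean of all tested compounds plus 3 SD, set per campaign, cut at about 35% in these data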;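 note: 0% = DMSO wells and 100% = thioflavine S control wells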
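System: HCV NS3 helicase fragment; control set: DMSO and thioflavine S; technique: Cy5 fluorescence at 0 and 60 min, beacon hairpin quenching; reagent: beacon DNA duplex substrate plus ATP; replicates: singlicate; schedule: 1 h reaction at 25 °C, ATP-initiated; medium: MOPS buffer pH 6.5 with MgCl2, DTT, Tween20, BSA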
DNA FID counter-1: compounds displacing fluorescent DNA intercalator, primary screen, artefact control for HCV NS3 helicase inhibitor project, biochemical, FID fluorescence; inhibition, % at 7.9 µM; actives 0.17% (n = 290,000); DNA fluorescent intercalator displacement;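 note: 0% = vehicle and 100% = reference compound; higher means more ethidium bromide displaced from hairpin DNA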
PP1 counter: PP1-alpha phosphatase inhibitors, primary screen, counter-screen for PP5 inhibitor project, biochemical, fluorescence, OMFP substrate, single point | actives 0.9% (n = 320,000) | inhibition, % at 6.7 µM | Serine/threonine-protein phosphatase PP1-alpha catalytic subunit (Homo sapiens), P62136 | purified PP1alpha;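 active = inhibition above the mean inhibition of all tested compounds plus 3 SD, computed separately for each screening campaign, cut at about 15% in these data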
HIF act: HIF pathway transcriptional activators, primary screen, cell-based, U2OS HRE-luciferase, luminescence. AID 1910, 2009. actives 0.32% (n = 300,000). activation, % at 7.5 µM (by protocol). U2OS HRE-luciferase reporter; normalized: DMSO 0%, desferrioxamine 100%;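 active = mean activation of at least 10% of the iron chelator positive control signal, with at least half of replicates also reaching 10%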
PP5 primary: PP5 phosphatase inhibitors, primary screen, biochemical, fluorescence. inhibition, % at 6.7 µM. purified PP5c, OMFP substrate fluorescence. Serine/threonine-protein phosphatase 5 (Homo sapiens), P53041. actives 0.18% (n = 320,000). AID 1987, 2009;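 active = inhibition above the campaign's mean inhibition across all tested compounds plus 3 SD, cut at about 9.5% in these data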;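 note: 0% = DMSO only and 100% = 100 µM cantharidin control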
Target sequence (P53041 whole entry, looked up): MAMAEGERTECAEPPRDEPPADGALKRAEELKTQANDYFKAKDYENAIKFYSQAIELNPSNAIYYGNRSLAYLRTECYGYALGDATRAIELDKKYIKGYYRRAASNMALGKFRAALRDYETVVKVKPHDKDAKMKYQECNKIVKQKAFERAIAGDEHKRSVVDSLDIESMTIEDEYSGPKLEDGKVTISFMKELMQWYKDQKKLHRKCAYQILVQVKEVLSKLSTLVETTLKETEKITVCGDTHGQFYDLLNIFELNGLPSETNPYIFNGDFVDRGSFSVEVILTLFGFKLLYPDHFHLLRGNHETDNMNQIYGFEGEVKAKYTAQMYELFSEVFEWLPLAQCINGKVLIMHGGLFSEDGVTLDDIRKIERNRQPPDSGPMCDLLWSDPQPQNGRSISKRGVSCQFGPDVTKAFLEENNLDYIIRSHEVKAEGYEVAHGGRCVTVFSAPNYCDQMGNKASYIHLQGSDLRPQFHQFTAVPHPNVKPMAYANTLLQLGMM
NS3 helicase cf: HCV NS3 helicase inhibitors, retest, confirmation, biochemical, Cy5 molecular beacon fluorescence, triplicate; inhibition, % at 10.9 µM; NS3 helicase DNA unwinding; shares compounds with NS3 helicase inh; actives 31% (n = 1,600);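 active = inhibition above the mean of all tested compounds plus 3 SD, cutoff set per campaign, cut at about 36% in these data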
DNA FID counter-2: compounds displacing fluorescent DNA intercalator, artefact control for HCV NS3 helicase inhibitor project, biochemical, FID fluorescence, triplicate; shares compounds with NS3 helicase inh; DNA fluorescent intercalator displacement; inhibition, % at 7.9 µM; actives 4% (n = 1,600); AID 1945, 2009;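 note: 0% = vehicle and 100% = reference compound; higher means more displacement of ethidium bromide from the DNA hairpin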
Numbers without * were called inactive; . = not tested or not shown. Compounds with a hit are over-represented: about 1.9% of the library has one in this group of screens. Cut-off read from the data, not from the text of the source, unless noted: active = inhibition above about 37%; inactive = the rest.

SMILES | NS3 helicase inh | DNA FID counter-1 | PP1 counter | HIF act | PP5 primary | NS3 helicase cf | DNA FID counter-2
COc1cccc(/C=N/NC(=O)c2oc3nc(-c4ccccc4)cc(-c4ccco4)c3c2N)c1 | 39* | -19 | 5 | 0 | 3 | 2 | -27
NC(=S)N/N=C\c1c(OCc2ccccc2Cl)ccc2ccccc12 | 36* | -19 | -10 | . | 2 | 12 | -21
COc1cc(NC(=O)CCC(=O)c2cccs2)cc(OC)c1 | 2 | -13 | -1 | 0 | 1 | . | .
CC(/C=C1\SC(=S)N(CCC(=O)Nc2ccccc2O)C1=O)=C\c1ccccc1 | 3 | -12 | 14 | 0 | 1 | . | .
CCCCN(CCCC)CCCN1CC(=O)N2[C@@H](Cc3c([nH]c4ccccc34)C2(C)C)C1=O | -6 | 8 | -3 | 0 | -1 | . | .
C#CCOCCOCCOCCNc1nc(N2CCN(C(=O)[C@H](CCC(=O)O)n3cc(C(N)CO)nn3)CC2)nc(N2CCN(C(=O)[C@H](Cc3ccc(O)cc3)n3cc(C(N)CC(C)C)nn3)CC2)n1 (stereo not given in full) | -12 | 9 | -1 | -1 | 2 | . | .
CCOc1ccc(-n2nc3cc(C)c(N)cc3n2)cc1 | 63* | -8 | 1 | -7 | 4 | -9 | 0
COc1ccc(OC)c(-n2c(C)cc(C=O)c2C)c1 | -9 | -5 | -1 | 0 | 2 | . | .
C=CCn1c(COc2ccccc2F)nnc1SCC(=O)NC(=O)NCc1ccco1 | 10 | -29 | 2 | 0 | 2 | . | .
O=C(Nc1nnc(CCS(=O)(=O)c2ccc3ccccc3c2)s1)c1ccc([N+](=O)[O-])cc1 | -8 | -4 | -4 | -1 | 1 | . | .
O=C(N/N=C/c1ccccc1)c1ccc(NC(=O)c2ccc(F)cc2)cc1 | 38* | -20 | 10 | 0 | 2 | -9 | 1
O=C(CN(Cc1ccccc1)S(=O)(=O)c1ccc(F)cc1)NCc1ccccn1 | -6 | -24 | -1 | -8 | 0 | . | .
Cc1ccc(NC(=O)CN2C(=O)S/C(=C\C(=O)Nc3ccc(Cl)cc3)C2=O)cc1 | 41* | -14 | -5 | 0 | -1 | -1 | 1
CCn1c2ccccc2c2c3ncc4cccn4c3ccc21 | 44* | -19 | 10 | -2 | 2 | -7 | 50*
NNC(=S)Nc1cccc(-c2n[nH]c(=S)o2)c1 | 37* | -25 | 1 | -1 | -2 | 2 | -9
O=C(O)CCCN1C(=O)/C(=C\c2ccco2)SC1=S | 39* | -10 | . | 0 | . | 29 | 5
CCOc1ccc(C(=O)C(C)OC(=O)Cn2c(C)csc2=O)cc1 (stereo not given) | . | . | -6 | 0 | 3 | . | .
O=C1/C(=C\c2ccco2)CCC/C1=C\c1ccco1 | 48* | -21 | 3 | 5 | 2 | 27 | 28
CC(OC(=O)c1ccc(Cl)c(S(=O)(=O)N2CCCC2)c1)C(=O)NC1CCCCC1C (stereo not given) | 37* | -44 | -4 | 0 | -5 | -14 | -16
O=C(N/N=C/c1cc(Br)c(Br)o1)c1ccc2c(c1)OCCO2 | 37* | -1 | 4 | 2 | -1 | 1 | 4
CCOC(=O)CC(=O)CSc1nc(N)c(C#N)c(-c2ccc(F)cc2)c1C#N | 57* | -4 | 6 | 0 | 1 | -3 | 5
CC(C)C/C(O)=C/c1nc2cc(Cl)ccc2oc1=O | 38* | -8 | 7 | -1 | 2 | -1 | 12
O=C(CC12CC3CC(CC(C3)C1)C2)NC1CC1 | . | . | -3 | 0 | 1 | . | .
Cc1ccc2cc(C3C(C#N)=C(N)Oc4c3ccc3cccnc43)c(=O)[nH]c2c1 (stereo not given) | 15 | -36 | 13 | 1 | 3 | . | .
